Active and inactive are the calls of the source. No cut-off for these calls is given here.
How the values were obtained:
[1] = system: Histoplasma capsulatum; test: Antifungal activity against Histoplasma capsulatum Darling isolate 1106 at 100 ug/ml after 2 weeks (reference value: 25 mm); type: functional
[2] = system: Blastomyces dermatitidis; test: Antifungal activity against Blastomyces dermatitidis Gilchrist & Stokes isolate 1107 at 20 ug/ml after 3 weeks (reference value: 40 mm); type: functional; settings: Gilchrist & Stokes isolate 1107, 504 h, read-out: DIZ
[3] = system: Blastomyces dermatitidis; test: Antifungal activity against Blastomyces dermatitidis Gilchrist & Stokes isolate 1099 at 20 ug/ml after 2 weeks (reference value: 27 mm); type: functional; settings: Gilchrist & Stokes isolate 1099, 336 h, read-out: DIZ
[4] = system: Histoplasma capsulatum; test: Antifungal activity against Histoplasma capsulatum Darling isolate 1106 at 100 ug/ml after 1 week (reference value: 14 mm); type: functional
[5] = system: Histoplasma capsulatum; test: Antifungal activity against Histoplasma capsulatum Darling isolate 1106 at 100 ug/ml after 3 weeks (reference value: 31 mm); type: functional
[6] = system: Blastomyces dermatitidis; test: Antifungal activity against Blastomyces dermatitidis Gilchrist & Stokes isolate 1099 at 10 ug/ml after 3 weeks (reference value: 34 mm); type: functional; settings: Gilchrist & Stokes isolate 1099, 504 h, read-out: DIZ
Outline: (§1)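 Mycelial phase grown on Sabouraud dextrose agar at 25°C. Agar pH was set to 6 before the test solution was added and was 5.0-5.5 after. Test solutions contained HOAc and Me2SO, and solvent and blank controls were included. Each quadrant was center-inoculated with a 2 × 2 mm piece of a 2-week-old mycelial culture. Colony diameter was measured weekly for 3 weeks and reported as total increments (mm). Duplicates were run.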

[7] = system: Blastomyces dermatitidis; test: Antifungal activity against Blastomyces dermatitidis Gilchrist & Stokes isolate 1099 at 20 ug/ml after 3 weeks (reference value: 34 mm); type: functional; settings: Gilchrist & Stokes isolate 1099, 504 h, read-out: DIZ
[8] = system: Histoplasma capsulatum; test: Antifungal activity against Histoplasma capsulatum Darling isolate 1106 at 40 ug/ml after 3 weeks (reference value: 31 mm); type: functional; settings: Darling isolate 1106, 504 h, read-out: DIZ
[9] = system: Blastomyces dermatitidis; test: Antifungal activity against Blastomyces dermatitidis Gilchrist & Stokes isolate 1107 at 100 ug/ml after 2 weeks (reference value: 35 mm); type: functional; outline: as §1
[10] = system: Histoplasma capsulatum; test: Antifungal activity against Histoplasma capsulatum Darling isolate 1098 at 10 ug/ml after 2 weeks (reference value: 21 mm); type: functional; settings: Darling isolate 1098, 336 h, read-out: DIZ
[11] = system: Histoplasma capsulatum; test: Antifungal activity against Histoplasma capsulatum Darling isolate 1098 at 80 ug/ml after 1 week (reference value: 12 mm); type: functional
[12] = system: Trichophyton rubrum; test: Antifungal activity against Trichophyton rubrum Castellani Sab.1112 at 40 to 80 ug/ml after 2 weeks; type: functional, organism-based
Outline: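 Compound in aqueous HOAc/Me2SO was filter-sterilized and mixed into melted (50°) Sabouraud dextrose agar. Agar pH was 7.0-7.5 before addition and 6.0-6.5 after, giving final levels of 10-100 μg/ml. Quadrant plates were center-inoculated with a 2 × 2 mm piece of a 2-week-old mycelial culture, sealed and kept at 25°C. Colony expansion was measured weekly, with solvent and blank controls, in duplicate.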

[13] = system: Blastomyces dermatitidis; test: Antifungal activity against Blastomyces dermatitidis Gilchrist & Stokes isolate 1107 at 80 ug/ml after 3 weeks (reference value: 40 mm); type: functional; settings: Gilchrist & Stokes isolate 1107, 504 h, read-out: DIZ; outline: as §1
[14] = system: Histoplasma capsulatum; test: Antifungal activity against Histoplasma capsulatum Darling isolate 1098 at 60 ug/ml after 1 week (reference value: 12 mm); type: functional
[15] = system: Blastomyces dermatitidis; test: Antifungal activity against Blastomyces dermatitidis Gilchrist & Stokes isolate 1107 at 80 ug/ml after 2 weeks (reference value: 35 mm); type: functional; settings: Gilchrist & Stokes isolate 1107, 336 h, read-out: DIZ; outline: as §1
[16] = system: Histoplasma capsulatum; test: Antifungal activity against Histoplasma capsulatum Darling isolate 1106 at 20 ug/ml after 2 weeks (reference value: 25 mm); type: functional; settings: Darling isolate 1106, 336 h, read-out: DIZ
[17] = system: Blastomyces dermatitidis; test: Antifungal activity against Blastomyces dermatitidis Gilchrist & Stokes isolate 1107 at 20 ug/ml after 2 weeks (reference value: 35 mm); type: functional; settings: Gilchrist & Stokes isolate 1107, 336 h, read-out: DIZ
[18] = system: Blastomyces dermatitidis; test: Antifungal activity against Blastomyces dermatitidis Gilchrist & Stokes isolate 1099 at 100 ug/ml after 2 weeks (reference value: 27 mm); type: functional
[19] = system: Blastomyces dermatitidis; test: Antifungal activity against Blastomyces dermatitidis Gilchrist & Stokes isolate 1107 at 80 ug/ml after 1 week (reference value: 20 mm); type: functional
[20] = system: Histoplasma capsulatum; test: Antifungal activity against Histoplasma capsulatum Darling isolate 1098 at 20 ug/ml after 3 weeks (reference value: 28 mm); type: functional; settings: Darling isolate 1098, 504 h, read-out: DIZ
[21] = system: Histoplasma capsulatum; test: Antifungal activity against Histoplasma capsulatum Darling isolate 1098 at 100 ug/ml after 2 weeks (reference value: 21 mm); type: functional
[22] = system: Blastomyces dermatitidis; test: Antifungal activity against Blastomyces dermatitidis Gilchrist & Stokes isolate 1107 at 40 ug/ml after 2 weeks (reference value: 35 mm); type: functional; settings: Gilchrist & Stokes isolate 1107, 336 h, read-out: DIZ; outline: as §1
[23] = system: Histoplasma capsulatum; test: Antifungal activity against Histoplasma capsulatum Darling isolate 1098 at 60 ug/ml after 3 weeks (reference value: 28 mm); type: functional; settings: Darling isolate 1098, 504 h, read-out: DIZ
[24] = system: Histoplasma capsulatum; test: Antifungal activity against Histoplasma capsulatum Darling isolate 1098 at 10 ug/ml after 3 weeks (reference value: 28 mm); type: functional; settings: Darling isolate 1098, 504 h, read-out: DIZ
[25] = system: Histoplasma capsulatum; test: Antifungal activity against Histoplasma capsulatum Darling isolate 1098 at 80 ug/ml after 3 weeks (reference value: 28 mm); type: functional
[26] = system: Histoplasma capsulatum; test: Antifungal activity against Histoplasma capsulatum Darling isolate 1106 at 60 ug/ml after 3 weeks (reference value: 31 mm); type: functional
[27] = system: Blastomyces dermatitidis; test: Antifungal activity against Blastomyces dermatitidis Gilchrist & Stokes isolate 1107 at 100 ug/ml after 1 week (reference value: 20 mm); type: functional
[28] = system: Histoplasma capsulatum; test: Antifungal activity against Histoplasma capsulatum Darling isolate 1098 at 20 ug/ml after 1 week (reference value: 12 mm); type: functional; settings: Darling isolate 1098, 168 h, read-out: DIZ
[29] = system: Histoplasma capsulatum; test: Antifungal activity against Histoplasma capsulatum Darling isolate 1106 at 40 ug/ml after 1 week (reference value: 14 mm); type: functional
[30] = system: Blastomyces dermatitidis; test: Antifungal activity against Blastomyces dermatitidis Gilchrist & Stokes isolate 1107 at 10 ug/ml after 2 weeks (reference value: 35 mm); type: functional; settings: Gilchrist & Stokes isolate 1107, 336 h, read-out: DIZ; outline: as §1
[31] = system: Histoplasma capsulatum; test: Antifungal activity against Histoplasma capsulatum Darling isolate 1098 at 40 ug/ml after 3 weeks (reference value: 28 mm); type: functional; settings: Darling isolate 1098, 504 h, read-out: DIZ
[32] = system: Histoplasma capsulatum; test: Antifungal activity against Histoplasma capsulatum Darling isolate 1106 at 20 ug/ml after 3 weeks (reference value: 31 mm); type: functional; settings: Darling isolate 1106, 504 h, read-out: DIZ
[33] = system: Histoplasma capsulatum; test: Antifungal activity against Histoplasma capsulatum Darling isolate 1106 at 60 ug/ml after 1 week (reference value: 14 mm); type: functional
[34] = system: Blastomyces dermatitidis; test: Antifungal activity against Blastomyces dermatitidis Gilchrist & Stokes isolate 1099 at 40 ug/ml after 1 week (reference value: 14 mm); type: functional
[35] = Darling isolate 1106, 168 h, read-out: DIZ
[36] = Darling isolate 1106, 504 h, read-out: DIZ
[37] = Darling isolate 1098, 168 h, read-out: DIZ
[38] = Gilchrist & Stokes isolate 1107, 168 h, read-out: DIZ

SMILES	zone of inhibition at 20 µg/mL [2]	zone of inhibition at 20 µg/mL [3]	zone of inhibition at 10 µg/mL [6]	zone of inhibition at 20 µg/mL [7]	zone of inhibition at 40 µg/mL [8]	zone of inhibition at 10 µg/mL [10]	zone of inhibition at 80 µg/mL [13]	zone of inhibition at 80 µg/mL [15]	zone of inhibition at 20 µg/mL [16]	zone of inhibition at 20 µg/mL [17]	zone of inhibition at 20 µg/mL [20]	zone of inhibition at 40 µg/mL [22]	zone of inhibition at 60 µg/mL [23]	zone of inhibition at 10 µg/mL [24]	zone of inhibition at 20 µg/mL [28]	zone of inhibition at 10 µg/mL [30]	zone of inhibition at 40 µg/mL [31]	zone of inhibition at 20 µg/mL [32]	also measured
C[C@@H]1CC[C@@H](c2ccoc2)N2C(O)[C@@](C)(Sc3ccccc3)CC[C@@H]12 (some centres not stated)	22 mm	14 mm	27 mm	18 mm	5 mm	19 mm	7 mm	3 mm	11 mm	18 mm	18 mm	15 mm	8 mm	25 mm	8 mm	26 mm	13 mm	15 mm	Activity [1]: Active; Activity [4]: Active; Activity [5]: Active; Activity [9]: Active; Activity [11]: Active; diameter of the inhibition zone (DIZ) [12]: Active; Activity [14]: Active; Activity [18]: Active; Activity [19]: Active; Activity [21]: Active; Activity [25]: Active; Activity [26]: Active; Activity [27]: Active; Activity [29]: inactive; Activity [33]: Active; Activity [34]: inactive
CS[C@@]1(C)CC[C@@H]2CCCCN2C1O (some centres not stated)	40 mm	26 mm	38 mm	35 mm	28 mm	20 mm	40 mm	29 mm	20 mm	34 mm	31 mm	33 mm	30 mm	31 mm	10 mm	33 mm	30 mm	26 mm	zone of inhibition at 100 µg/mL ([1]; Darling isolate 1106, 336 h, read-out: DIZ): 17 mm; zone of inhibition at 100 µg/mL [4, 35]: 9 mm; zone of inhibition at 100 µg/mL [5, 36]: 26 mm; zone of inhibition at 100 µg/mL ([9]; Gilchrist & Stokes isolate 1107, 336 h, read-out: DIZ): 31 mm; zone of inhibition at 80 µg/mL [11, 37]: 9 mm; zone of inhibition at 60 µg/mL [14, 37]: 9 mm; zone of inhibition at 100 µg/mL ([18]; Gilchrist & Stokes isolate 1099, 336 h, read-out: DIZ): 25 mm; zone of inhibition at 80 µg/mL [19, 38]: 18 mm; zone of inhibition at 100 µg/mL ([21]; Darling isolate 1098, 336 h, read-out: DIZ): 15 mm; zone of inhibition at 80 µg/mL ([25]; Darling isolate 1098, 504 h, read-out: DIZ): 30 mm; zone of inhibition at 60 µg/mL [26, 36]: 27 mm; zone of inhibition at 100 µg/mL [27, 38]: 16 mm; zone of inhibition at 40 µg/mL [29, 35]: 10 mm; zone of inhibition at 60 µg/mL [33, 35]: 10 mm; zone of inhibition at 40 µg/mL ([34]; Gilchrist & Stokes isolate 1099, 168 h, read-out: DIZ): 13 mm

Source: ChEMBL document CHEMBL3272198, “Preparation and in vitro antifungal activities of some quinolizidine derived hemiaminals and beta-tert-amino sulfides” (1976)
